Legend:
Type in all cases: ADME, organism-based
Rattus norvegicus [1] = assay: Distribution of Se-75 activity in Lung of female Sprague-Dawley Rat 5 min after iv administration of compound; conditions: in vivo
Outline: (§1)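 Female Sprague-Dawley rats (100-300 g), five per group, got [75Se]selenonium salt in 0.2 mL saline (5-6 μCi) by lateral tail vein. They were killed by cardioectomy under chloroform anesthesia at the stated time. A sample of the large organ was weighed and gamma counted, and counts were converted to % injected dose/g. Values are mean and SEM of five.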

Rattus norvegicus [2] = assay: Distribution of Se-75 activity in Lung of female Sprague-Dawley Rat 60 min after iv administration of compound; conditions: in vivo, 1 h; outline: as §1
Rattus norvegicus [3] = assay: Distribution of Se-75 activity in blood of female Sprague-Dawley Rat 15 min after iv administration of compound; conditions: in vivo, 0.25 h
Outline: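 Tail-vein injection of 5-6 μCi [75Se]selenonium salt in 0.2 mL saline into female Sprague-Dawley rats (100-300 g), five per group. Rats were killed by cardioectomy under chloroform anesthesia at the time point. Radioactivity was gamma counted and expressed as % injected dose/g, mean and SEM of five.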

Rattus norvegicus [4] = assay: Distribution of Se-75 activity in blood of female Sprague-Dawley Rat 240 min after iv administration of compound; conditions: in vivo, 4 h
Outline: (§2)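 Female Sprague-Dawley rats (100-300 g) got 5-6 μCi of [75Se]selenonium salt in 0.2 mL saline via lateral tail vein. Groups of five were anesthetized with chloroform at set times and killed by cardioectomy. Tissues were rinsed, blotted and weighed, then gamma-counted. Values are % injected dose per gram, mean and SEM of five.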

Rattus norvegicus [5] = assay: Distribution of Se-75 activity in blood of female Sprague-Dawley Rat 30 min after iv administration of compound; conditions: in vivo, 0.5 h; outline: as §2
Rattus norvegicus [6] = assay: Distribution of Se-75 activity in blood of female Sprague-Dawley Rat 5 min after iv administration of compound; conditions: in vivo; outline: as §2
Rattus norvegicus [7] = assay: Distribution of Se-75 activity in blood of female Sprague-Dawley Rat 60 min after iv administration of compound; conditions: in vivo, 1 h; outline: as §2
Rattus norvegicus [8] = assay: Distribution of Se-75 activity in Adrenal of female Sprague-Dawley Rat 30 min after iv administration of compound; conditions: in vivo, 0.5 h
Outline: (§3)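 Female Sprague-Dawley rats (100-300 g), five per group, got [75Se]selenonium salt by lateral tail vein: 0.2 mL saline with 5-6 μCi. Groups were killed by cardioectomy under chloroform anesthesia at the set times. The organ was taken intact, rinsed with saline, blotted, weighed and gamma counted. Values are % injected dose/g, mean and SEM of five.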

Rattus norvegicus [9] = assay: Distribution of Se-75 activity in Adrenal of female Sprague-Dawley Rat 5 min after iv administration of compound; conditions: in vivo; outline: as §3
Rattus norvegicus [10] = assay: Distribution of Se-75 activity in Adrenal of female Sprague-Dawley Rat 60 min after iv administration of compound; conditions: in vivo, 1 h; outline: as §3
Rattus norvegicus [11] = assay: Distribution of Se-75 activity in Brain of female Sprague-Dawley Rat 15 min after iv administration of compound; conditions: in vivo, 0.25 h
Rattus norvegicus [12] = assay: Distribution of Se-75 activity in Brain of female Sprague-Dawley Rat 60 min after iv administration of compound; conditions: in vivo, 1 h
Rattus norvegicus [13] = assay: Distribution of Se-75 activity in Heart of female Sprague-Dawley Rat 30 min after iv administration of compound; conditions: in vivo, 0.5 h; outline: as §3
Rattus norvegicus [14] = assay: Distribution of Se-75 activity in Heart of female Sprague-Dawley Rat 60 min after iv administration of compound; conditions: in vivo, 1 h; outline: as §3
Rattus norvegicus [15] = assay: Distribution of Se-75 activity in Kidney of female Sprague-Dawley Rat 15 min after iv administration of compound; conditions: in vivo, 0.25 h; outline: as §3
Rattus norvegicus [16] = assay: Distribution of Se-75 activity in Kidney of female Sprague-Dawley Rat 30 min after iv administration of compound; conditions: in vivo, 0.5 h; outline: as §3
Rattus norvegicus [17] = assay: Distribution of Se-75 activity in Kidney of female Sprague-Dawley Rat 5 min after iv administration of compound; conditions: in vivo; outline: as §3
Rattus norvegicus [18] = assay: Distribution of Se-75 activity in Kidney of female Sprague-Dawley Rat 60 min after iv administration of compound; conditions: in vivo, 1 h; outline: as §3
Rattus norvegicus [19] = assay: Distribution of Se-75 activity in Liver of female Sprague-Dawley Rat 120 min after iv administration of compound; conditions: in vivo, 2 h; outline: as §1
Rattus norvegicus [20] = assay: Distribution of Se-75 activity in Liver of female Sprague-Dawley Rat 15 min after iv administration of compound; conditions: in vivo, 0.25 h; outline: as §1
Rattus norvegicus [21] = assay: Distribution of Se-75 activity in Liver of female Sprague-Dawley Rat 240 min after iv administration of compound; conditions: in vivo, 4 h; outline: as §1
Rattus norvegicus [22] = assay: Distribution of Se-75 activity in Liver of female Sprague-Dawley Rat 30 min after iv administration of compound; conditions: in vivo, 0.5 h; outline: as §1
Rattus norvegicus [23] = assay: Distribution of Se-75 activity in Liver of female Sprague-Dawley Rat 5 min after iv administration of compound; conditions: in vivo; outline: as §1
Rattus norvegicus [24] = assay: Distribution of Se-75 activity in Lung of female Sprague-Dawley Rat 15 min after iv administration of compound; conditions: in vivo, 0.25 h; outline: as §1
Rattus norvegicus [25] = assay: Distribution of Se-75 activity in Heart of female Sprague-Dawley Rat 15 min after iv administration of compound; conditions: in vivo, 0.25 h; outline: as §3
Rattus norvegicus [26] = assay: Tissue radioactivity ratio in Heart to Blood 15 min after Intravenous Injection in rats; conditions: other tissue, 0.25 h
Outline: (§4)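 Same rat biodistribution: female Sprague-Dawley rats (100-300 g), 5-6 μCi [75Se]selenonium salt in 0.2 mL saline iv by tail vein, five per time point, killed by cardioectomy under chloroform. Ratios are tissue-to-tissue quotients of gamma-counted % injected dose per gram in each organ (adrenal, heart, kidney, liver, blood).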

Rattus norvegicus [27] = assay: Tissue radioactivity ratio in Heart to Blood 30 min after Intravenous Injection in rats; conditions: other tissue, 0.5 h; outline: as §4
Rattus norvegicus [28] = assay: Tissue radioactivity ratio in Heart to Blood 5 min after Intravenous Injection in rats; conditions: other tissue; outline: as §4
Rattus norvegicus [29] = assay: Tissue radioactivity ratio in Heart to Blood 60 min after Intravenous Injection in rats; conditions: other tissue, 1 h; outline: as §4
Rattus norvegicus [30] = assay: Tissue radioactivity ratio in adrenal to Kidney 120 min after Intravenous Injection in rats; conditions: in vivo, 2 h; outline: as §4
Rattus norvegicus [31] = assay: Tissue radioactivity ratio in adrenal to Kidney 15 min after Intravenous Injection in rats; conditions: in vivo, 0.25 h; outline: as §4
Rattus norvegicus [32] = assay: Tissue radioactivity ratio in adrenal to Kidney 240 min after Intravenous Injection in rats; conditions: in vivo, 4 h; outline: as §4
Rattus norvegicus [33] = assay: Tissue radioactivity ratio in adrenal to Kidney 30 min after Intravenous Injection in rats; conditions: in vivo, 0.5 h; outline: as §4
Rattus norvegicus [34] = assay: Tissue radioactivity ratio in adrenal to Liver 120 min after Intravenous Injection in rats; conditions: in vivo, 2 h; outline: as §4
Rattus norvegicus [35] = assay: Tissue radioactivity ratio in adrenal to Liver 240 min after Intravenous Injection in rats; conditions: in vivo, 4 h; outline: as §4
Rattus norvegicus [36] = assay: Tissue radioactivity ratio in adrenal to Liver 30 min after Intravenous Injection in rats; conditions: in vivo, 0.5 h; outline: as §4
Rattus norvegicus [37] = assay: Tissue radioactivity ratio in adrenal to Liver 60 min after Intravenous Injection in rats; conditions: in vivo, 1 h; outline: as §4
Rattus norvegicus [38] = assay: Tissue radioactivity ratio in adrenal to blood 240 min after Intravenous Injection in rats; conditions: other tissue, 4 h; outline: as §4
Rattus norvegicus [39] = assay: Tissue radioactivity ratio in adrenal to blood 30 min after Intravenous Injection in rats; conditions: other tissue, 0.5 h; outline: as §4
Rattus norvegicus [40] = assay: Tissue radioactivity ratio in adrenal to blood 60 min after Intravenous Injection in rats; conditions: other tissue, 1 h; outline: as §4
Rattus norvegicus [41] = assay: Tissue radioactivity ratio in adrenal to Kidney 60 min after Intravenous Injection in rats; conditions: in vivo, 1 h; outline: as §4

## COc1ccc(CC[Se+](C)C)cc1OC.[I-]
Rattus norvegicus [1]
  Dose/g: 1.44%
Rattus norvegicus [2]
  Dose/g: 0.38%
Rattus norvegicus [3]
  Dose/g: 0.26%
Rattus norvegicus [4]
  Dose/g: 0.03%
Rattus norvegicus [5]
  Dose/g: 0.22%
Rattus norvegicus [6]
  Dose/g: 0.34%
Rattus norvegicus [7]
  Dose/g: 0.12%
Rattus norvegicus [8]
  Dose/g: 0.94%
Rattus norvegicus [9]
  Dose/g: 0.86%
Rattus norvegicus [10]
  Dose/g: 0.71%
Rattus norvegicus [11]
  Dose/g: 0.02%
Rattus norvegicus [12]
  Dose/g: 0.01%
Rattus norvegicus [13]
  Dose/g: 0.58%
Rattus norvegicus [14]
  Dose/g: 0.27%
Rattus norvegicus [15]
  Dose/g: 1.29%
Rattus norvegicus [16]
  Dose/g: 0.99%
Rattus norvegicus [17]
  Dose/g: 2.73%
Rattus norvegicus [18]
  Dose/g: 0.53%
Rattus norvegicus [19]
  Dose/g: 0.29%
Rattus norvegicus [20]
  Dose/g: 1.93%
Rattus norvegicus [21]
  Dose/g: 0.18%
Rattus norvegicus [22]
  Dose/g: 1.75%
Rattus norvegicus [23]
  Dose/g: 2.48%
Rattus norvegicus [24]
  Dose/g: 0.097%
Rattus norvegicus [25]
  Dose/g: 1.16%
Rattus norvegicus [26]
  Ratio: 4.46
Rattus norvegicus [27]
  Ratio: 2.64
Rattus norvegicus [28]
  Ratio: 7
Rattus norvegicus [29]
  Ratio: 2.25
Rattus norvegicus [30]
  Ratio: 2.24
Rattus norvegicus [31]
  Ratio: 0.68
Rattus norvegicus [32]
  Ratio: 4
Rattus norvegicus [33]
  Ratio: 0.95
Rattus norvegicus [34]
  Ratio: 2.55
Rattus norvegicus [35]
  Ratio: 3.55
Rattus norvegicus [36]
  Ratio: 0.54
Rattus norvegicus [37]
  Ratio: 1.14
Rattus norvegicus [38]
  Ratio: 21.33
Rattus norvegicus [39]
  Ratio: 4.27
Rattus norvegicus [40]
  Ratio: 5.92
Rattus norvegicus [41]
  Ratio: 1.34

## C[Se+](C)CCc1ccc(O)c(O)c1.[Cl-]
Rattus norvegicus [1]
  Dose/g: 1.25%
Rattus norvegicus [2]
  Dose/g: 0.58%
Rattus norvegicus [3]
  Dose/g: 0.3%
Rattus norvegicus [4]
  Dose/g: 0.05%
Rattus norvegicus [5]
  Dose/g: 0.28%
Rattus norvegicus [6]
  Dose/g: 0.35%
Rattus norvegicus [7]
  Dose/g: 0.18%
Rattus norvegicus [8]
  Dose/g: 0.86%
Rattus norvegicus [9]
  Dose/g: 0.78%
Rattus norvegicus [10]
  Dose/g: 0.87%
Rattus norvegicus [11]
  Dose/g: 0.01%
Rattus norvegicus [12]
  Dose/g: 0.01%
Rattus norvegicus [13]
  Dose/g: 1.08%
Rattus norvegicus [14]
  Dose/g: 0.46%
Rattus norvegicus [15]
  Dose/g: 1.07%
Rattus norvegicus [16]
  Dose/g: 1.07%
Rattus norvegicus [17]
  Dose/g: 2.65%
Rattus norvegicus [18]
  Dose/g: 0.59%
Rattus norvegicus [19]
  Dose/g: 0.32%
Rattus norvegicus [20]
  Dose/g: 2%
Rattus norvegicus [21]
  Dose/g: 0.23%
Rattus norvegicus [22]
  Dose/g: 2.73%
Rattus norvegicus [23]
  Dose/g: 1.86%
Rattus norvegicus [24]
  Dose/g: 1.14%
Rattus norvegicus [25]
  Dose/g: 1.58%
Rattus norvegicus [26]
  Ratio: 5.27
Rattus norvegicus [27]
  Ratio: 3.86
Rattus norvegicus [28]
  Ratio: 6.77
Rattus norvegicus [29]
  Ratio: 2.55
Rattus norvegicus [30]
  Ratio: 2.52
Rattus norvegicus [31]
  Ratio: 0.81
Rattus norvegicus [32]
  Ratio: 3.28
Rattus norvegicus [33]
  Ratio: 0.81
Rattus norvegicus [34]
  Ratio: 2.28
Rattus norvegicus [35]
  Ratio: 2.56
Rattus norvegicus [36]
  Ratio: 0.31
Rattus norvegicus [37]
  Ratio: 1.04
Rattus norvegicus [38]
  Ratio: 11.8
Rattus norvegicus [39]
  Ratio: 3.07
Rattus norvegicus [40]
  Ratio: 4.83
Rattus norvegicus [41]
  Ratio: 1.47

Reference: ChEMBL document CHEMBL1122494, “New selenium-75 labeled radiopharmaceuticals: selenonium analogues of dopamine” (J Med Chem, 1983)
